Active and inactive are the calls of the source. The calls are words filed in the database; no cut-off is given here. Peptide text beside a SMILES is read from it.
Key:
[1] = test system: HIT-T15; experiment: Cytoprotective activity in hamster HIT-T15 cells assessed as inhibition of serum starvation-induced cell death after 24 hrs by MTT assay relative to control; type: functional, cell-based; details: Mesocricetus auratus
Procedure, shortened: (§1)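 Viability by MTT in HIT-T15 cells seeded at 5×10^3/well, serum-starved 24 h, then 24 h more in serum-free medium with peptide (1–100 nM). MTT 1 mg/mL ~1 h, DMSO solubilization, absorbance 570 nm. Expressed as percent of serum-free control. Mean ± SE, ≥3 experiments in quadruplicate.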

[2] = test system: HIT-T15; experiment: Cytoprotective activity in hamster HIT-T15 cells assessed as inhibition of IFN-gamma/TNFalpha/IL1beta-induced cell death after 24 hrs by MTT assay relative to control; type: functional, cell-based; details: Mesocricetus auratus
Procedure, shortened: (§2)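 HIT-T15 cells (5×10^3/well) serum-starved 24 h, then 24 h serum-free with IFN-γ 100 ng/mL, TNF-α 200 ng/mL, IL-1β 10 ng/mL plus peptide (1–100 nM). MTT 1 mg/mL ~1 h, formazan dissolved in DMSO, A570. Reported as percent of cytokine control. Mean ± SE of ≥3 experiments in quadruplicate.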

[3] = test system: HIT-T15; experiment: Antiapoptotic activity in hamster HIT-T15 cells assessed as reduction in IFN-gamma/TNFalpha/IL1beta-induced apoptosis at 1 nM after 24 hrs by Hoechst staining relative to control; type: functional, cell-based; details: Mesocricetus auratus
Procedure, shortened: (§3)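 HIT-T15 cells serum-starved 24 h, then 24 h in serum-free medium with IFN-γ 100 ng/mL, TNF-α 200 ng/mL, IL-1β 10 ng/mL plus peptide. Cells pooled with floating cells, formaldehyde-fixed, ethanol-stored, stained with 10 μg/mL Hoechst 33258. Condensed/fragmented nuclei counted, 500 nuclei in duplicate, n = 3. Reported as percent apoptotic cells.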

[4] = test system: Rattus norvegicus; experiment: Antidiabetic activity in neonatal Sprague-Dawley rat assessed as inhibition of STZ-induced decrease in plasma insulin level at 100 nmol/kg, […] post STZ-challenge measured after 70 days by RIA by relative to control; type: functional, organism-based
[5] = test system: HIT-T15; experiment: Antiapoptotic activity in hamster HIT-T15 cells assessed as reduction in IFN-gamma/TNFalpha/IL1beta-induced apoptosis at 100 nM after 24 hrs by Hoechst staining relative to control; type: functional, cell-based; details: Mesocricetus auratus; procedure, shortened: as §3
[6] = test system: Rattus norvegicus; experiment: Antidiabetic activity in neonatal Sprague-Dawley rat assessed as inhibition of STZ-induced decrease in pancreatic insulin level at 30 nmol/kg, […] measured after 70 days by RIA relative to control; type: functional, organism-based
[7] = test system: Rattus norvegicus; experiment: Antidiabetic activity in neonatal Sprague-Dawley rat assessed as inhibition of STZ-induced decrease in plasma insulin level at 30 nmol/kg, sc administered from day 2 to day 9 post STZ-challenge measured after 70 days by RIA relative to control; type: functional, organism-based
Procedure, shortened: (§4)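 Neonatal rats given STZ 100 mg/kg ip in citrate buffer (pH 4.5) on day 1 of birth, then peptide 30 or 100 nmol/kg sc twice daily, days 2–8. Controls received citrate buffer. Killed at day 70. Glucose measured colorimetrically in nonfasted plasma. Plasma and pancreatic (80 mg) insulin measured by RIA. n = 11–21 per group.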

[8] = test system: Rattus norvegicus; experiment: Antidiabetic activity in neonatal Sprague-Dawley rat assessed as inhibition of STZ-induced decrease in pancreatic insulin level at 100 nmol/kg, sc administered from day 2 to day 9 post STZ-challenge measured after 70 days by RIA by relative to control; type: functional, organism-based; procedure, shortened: as §4
[9] = test system: Rattus norvegicus; experiment: Antidiabetic activity in neonatal Sprague-Dawley rat assessed as inhibition of STZ-induced mortality at 30 nmol/kg, sc administered on day 2 post STZ-challenge measured on day 9 (reference value: 52%); type: functional; parameters: scale not given: the % may be the effect or the level left
[10] = test system: HIT-T15; experiment: Cytoprotective activity in hamster HIT-T15 cells assessed as inhibition of IFN-gamma/TNFalpha/IL1beta-induced cell death at 1 to 100 nM after 24 hrs by MTT assay relative to control; type: functional, cell-based; details: Mesocricetus auratus; procedure, shortened: as §2
[11] = test system: Pancreatic islet; experiment: Cytoprotective activity in human pancreatic islet cells assessed as inhibition of IFN-gamma/TNFalpha/IL1beta-induced cell death at 10 to 100 nM after 72 hrs by MTT assay relative to control; type: functional
Procedure, shortened: (§5)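 Human donor islets (>70% purity, 25/well) held 72 h in serum-free medium with peptide, alone or with IFN-γ/TNF-α/IL-1β at 5 ng/mL each. Viability by MTT (1 mg/mL ~1 h, DMSO, 570 nm). Mean ± SE of ≥3 experiments in quadruplicate.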

[12] = test system: HIT-T15; experiment: Cytoprotective activity in hamster HIT-T15 cells assessed as inhibition of serum starvation-induced cell death at 1 to 100 nM after 24 hrs by MTT assay relative to control; type: functional, cell-based; details: Mesocricetus auratus; procedure, shortened: as §1
[13] = test system: Pancreatic islet; experiment: Cytoprotective activity in human pancreatic islet cells assessed as inhibition of serum starvation-induced cell death at 10 to 100 nM after 72 hrs by MTT assay relative to control; type: functional; procedure, shortened: as §5
[14] = test system: HIT-T15; experiment: Antiapoptotic activity in hamster HIT-T15 cells assessed as reduction in IFN-gamma/TNFalpha/IL1beta-induced apoptosis at 10 nM after 24 hrs by Hoechst staining relative to control; type: functional, cell-based; details: Mesocricetus auratus; procedure, shortened: as §3
[15] = test system: EPC; experiment: Cytoprotective activity in human EPC assessed as decrease in H2O2-induced ROS production after 2 hrs by DCF-DA flow cytometry assay; type: functional
Procedure, shortened: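 Human EPCs from peripheral blood mononuclear cells, cultured 21 days on collagen I in EGM-2. ROS measured by flow cytometry using DCF-DA (0.5 μM final) after 2 h of treatment. H₂O₂ 150 μM as positive control.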

[16] = target: Ras-related C3 botulinum toxin substrate 1 (Homo sapiens) (UniProt P63000); experiment: Inhibition of Rac1 activation
[17] = test system: Rattus norvegicus; experiment: Antidiabetic activity in neonatal Sprague-Dawley rat assessed as decrease in STZ-induced plasma glucose level at 100 nmol/kg, sc administered from day 2 to day 9 post STZ-challenge measured after 70 days by colorimetry by relative to control; type: functional, organism-based; procedure, shortened: as §4
[18] = test system: Rattus norvegicus; experiment: Antidiabetic activity in neonatal Sprague-Dawley rat assessed as decrease in STZ-induced plasma glucose level at 30 nmol/kg, sc administered from day 2 to day 9 post STZ-challenge measured after 70 days by colorimetry relative to control; type: functional, organism-based; procedure, shortened: as §4
[19] = test system: EPC; experiment: Cytoprotective activity in human EPC assessed as decrease in H2O2-induced senescence associated beta-galactosidase positive cells at 10 uM after 24 hrs; type: functional
Procedure, shortened: (§6)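 EPCs given test peptides (1 μM or 10 μM) with or without H₂O₂ for 24 h. Cells then fixed in 2% paraformaldehyde for 3 min and stained 24 h at 37 °C with X-gal solution. SA-β-gal-positive cells counted out of 100 at 20× by three investigators.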

[20] = test system: Rattus norvegicus; experiment: Antidiabetic activity in neonatal Sprague-Dawley rat assessed as inhibition of STZ-induced mortality at 100 nmol/kg, sc administered on day 2 post STZ-challenge measured on day 9 (reference value: 52%); type: functional; parameters: scale not given: the % may be the effect or the level left
[21] = test system: Pancreatic islet; experiment: Cytoprotective activity in human pancreatic islet cells assessed as inhibition of serum starvation-induced cell death at 10 nM after 24 hrs by MTT assay relative to control; type: functional
Procedure, shortened: (§7)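 Human donor islets (purity >70%, 25/well) serum-starved 24 h, then 24 h serum-free with peptide (1–100 nM), alone or with IFN-γ 100 ng/mL, TNF-α 200 ng/mL, IL-1β 10 ng/mL. MTT 1 mg/mL ~1 h, DMSO, A570. Percent of serum-free or cytokine control. ≥3 experiments in quadruplicate.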

[22] = test system: Pancreatic islet; experiment: Cytoprotective activity in human pancreatic islet cells assessed as inhibition of serum starvation-induced cell death at 100 nM after 24 hrs by MTT assay relative to control; type: functional; procedure, shortened: as §7
[23] = test system: EPC; experiment: Cytoprotective activity in human EPC assessed as decrease in H2O2-induced senescence associated beta-galactosidase positive cells at 1 uM after 24 hrs; type: functional; procedure, shortened: as §6
[24] = test system: Pancreatic islet; experiment: Cytoprotective activity in human pancreatic islet cells assessed as inhibition of IFN-gamma/TNFalpha/IL1beta-induced cell death at 100 nM after 24 hrs by MTT assay relative to control; type: functional; procedure, shortened: as §7
[25] = test system: Pancreatic islet; experiment: Cytoprotective activity in human pancreatic islet cells assessed as inhibition of IFN-gamma/TNFalpha/IL1beta-induced cell death at 1 nM after 24 hrs by MTT assay relative to control; type: functional; procedure, shortened: as §7
[26] = test system: Pancreatic islet; experiment: Cytoprotective activity in human pancreatic islet cells assessed as inhibition of serum starvation-induced cell death at 1 nM after 24 hrs by MTT assay relative to control; type: functional; procedure, shortened: as §7
[27] = test system: Pancreatic islet; experiment: Cytoprotective activity in human pancreatic islet cells assessed as inhibition of IFN-gamma/TNFalpha/IL1beta-induced cell death at 10 nM after 24 hrs by MTT assay relative to control; type: functional; procedure, shortened: as §7
[28] = test system: HIT-T15; experiment: Cytoprotective activity in hamster HIT-T15 cells assessed as inhibition of IFN-gamma/TNFalpha/IL1beta-induced cell death at 10 to 100 nM after 24 hrs by MTT assay relative to control; type: functional, cell-based; details: Mesocricetus auratus; procedure, shortened: as §2

Compound | Activity [1] | Activity [2] | Activity [3] | Activity [5] | Activity [6] | Activity [7] | Activity [9] | Activity [10] | Activity [11] | Activity [12] | Activity [13] | Activity [14] | Activity [15] | inhibition [16] | Activity [18] | Activity [19] | Activity [28] | further results
CC(C)[C@H](NC(=O)[C@H](CCCNC(=N)N)NC(=O)[C@H](CCC(N)=O)NC(=O)[C@H](Cc1cnc[nH]1)NC(=O)[C@H](CCC(=O)O)NC(=O)[C@@H]1CCCN1C(=O)[C@@H](N)CO)C(=O)N[C@@H](CCC(N)=O)C(N)=O | Dose-dependent effect | Dose-dependent effect | Active | Active | Active | Active | 71% | Active | Active | Active | Active | Active | Active | Active | Active | Active |  | Activity [4]: Active; Activity [8]: Active; Activity [17]: Active; Activity [20]: 89%
CC(C)C[C@H](NC(=O)[C@H](CCCCN)NC(=O)[C@H](C)NC(=O)[C@@H]1CCCN1C(=O)[C@@H]1CCCN1C(=O)[C@H](CCCCN)NC(=O)[C@H](CCCCN)NC(=O)[C@H](CO)NC(=O)[C@H](CCC(=O)O)NC(=O)[C@H](CCCCN)NC(=O)[C@H](CCCNC(=N)N)NC(=O)[C@H](CCC(N)=O)NC(=O)[C@H](CCC(N)=O)NC(=O)[C@@H](NC(=O)[C@H](CCCNC(=N)N)NC(=O)[C@H](CCC(N)=O)NC(=O)[C@H](Cc1cnc[nH]1)NC(=O)[C@H](CCC(=O)O)NC(=O)[C@@H]1CCCN1C(=O)[C@H](CO)NC(=O)[C@H](CC(C)C)NC(=O)[C@H](Cc1ccccc1)NC(=O)[C@H](CO)NC(=O)[C@H](CO)NC(=O)CN)C(C)C)C(=O)N[C@@H](CCC(N)=O)C(=O)N1CCC[C@H]1C(=O)N[C@@H](CCCNC(=N)N)C(=O)O | Dose-dependent effect | Dose-dependent effect | Active | Active | Active | Active | 72% | Active | Active | Active | Active | Active | Active |  | Active |  |  | Activity [21]: Active; Activity [22]: Active; Activity [23]: Active; Activity [24]: Active; Activity [25]: Active; Activity [26]: inactive; Activity [27]: Active
CC(C)[C@H](NC(=O)[C@H](CCCNC(=N)N)NC(=O)[C@H](CCC(N)=O)NC(=O)[C@@H](N)Cc1cnc[nH]1)C(N)=O (H-HQRV-NH2) |  |  |  |  |  |  |  |  |  |  |  |  |  |  |  |  | Active | 
CC(C)[C@@H]1NC(=O)[C@H](CCCNC(=N)N)NC(=O)[C@H](CCC(N)=O)NC(=O)[C@H](Cc2cnc[nH]2)NC(=O)[C@H](CCC(=O)O)NC(=O)[C@@H]2CCCN2C(=O)[C@H](CO)NC(=O)[C@H](CCC(N)=O)NC1=O (cyclo(EHQRVQSP)) | Dose-dependent effect | Dose-dependent effect |  |  |  |  |  |  |  |  |  |  | Active | Active |  | Active |  | 
H-EHQRV-NH2 |  |  | inactive | Active |  |  |  |  |  |  |  | inactive |  |  |  |  | Active | 
H-EHQRVQ-NH2 |  |  |  | Active |  |  |  | Active |  |  |  | Active |  |  |  |  |  | 

— ChEMBL document CHEMBL2029233, “Des-acyl ghrelin fragments and analogues promote survival of pancreatic β-cells and human pancreatic islets and prevent diabetes in streptozotocin-treated rats” (2012)
